Measurements taken from ChEMBL document CHEMBL1921792, “Synthesis and anticonvulsant activity of trans- and cis-2-(2,6-dimethylphenoxy)-N-(2- or 4-hydroxycyclohexyl)acetamides and their amine analogs” (Bioorg Med Chem, 2011).
Activity calls are given as the source filed them.

How the values were obtained:
[1] = tested on: Mus musculus; assay: Anticonvulsant activity in mouse assessed as protection against maximal electric shock-induced seizures at 100 mg/kg, ip after 4 hrs; format: functional, organism-based; design: dose 100 mg/kg
In short: (§1)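 Phase I maximal electroshock screen in mice. Compound given ip as a suspension in 0.5% methylcellulose at 30, 100 or 300 mg/kg, tested at 30 min and 4 h. Small groups (1–8); result is number protected/number tested.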

[2] = tested on: Mus musculus; assay: Anticonvulsant activity against subcutaneous pentylenetetrazole-induced seizures in mouse at 30 mg/kg, ip after 4 hrs; format: functional, organism-based; design: dose 30 mg/kg
In short: (§2)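 Phase I screen in mice. Compound given ip as a suspension in 0.5% methylcellulose, read at 30 min and 4 h. Pentylenetetrazole 85 mg/kg in 0.9% NaCl was injected sc into the posterior midline and animals watched ≥30 min. Protection meant no clonic spasm lasting ≥5 s. Groups of 1–8 animals; result is protected/tested.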

[3] = tested on: Mus musculus; assay: Anticonvulsant activity against subcutaneous pentylenetetrazole-induced seizures in mouse at 30 mg/kg, ip after 0.5 hrs; format: functional, organism-based; design: dose 30 mg/kg; in short: as §2
[4] = tested on: Mus musculus; assay: Anticonvulsant activity against subcutaneous pentylenetetrazole-induced seizures in mouse at 100 mg/kg, ip after 0.5 hrs; format: functional, organism-based; design: dose 100 mg/kg; in short: as §2
[5] = tested on: Mus musculus; assay: Anticonvulsant activity against subcutaneous pentylenetetrazole-induced seizures in mouse at 100 mg/kg, ip after 4 hrs; format: functional, organism-based; design: dose 100 mg/kg; in short: as §2
[6] = tested on: Mus musculus; assay: Anticonvulsant activity in mouse assessed as protection against maximal electric shock-induced seizures at 30 mg/kg, ip after 0.5 hrs; format: functional, organism-based; design: dose 30 mg/kg; in short: as §1
[7] = tested on: Mus musculus; assay: Neurotoxicity in mouse assessed as inability to maintain equilibrium on rotarod at 100 mg/kg, ip after 4 hrs by rotarod test; format: toxicity, organism-based; design: dose 100 mg/kg, route intraperitoneal; settings: in vivo
In short: (§3)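 Drug given ip to mice as a suspension in 0.5% methylcellulose. At the stated time after dosing, each mouse was placed on a 1 inch knurled rod turning at 6 rpm. Neurotoxicity = inability to stay balanced at least 1 min in each of three trials. Scored as animals toxic/animals tested in small groups.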

[8] = tested on: Mus musculus; assay: Anticonvulsant activity in mouse assessed as protection against maximal electric shock-induced seizures at 30 mg/kg, ip after 4 hrs; format: functional, organism-based; design: dose 30 mg/kg; in short: as §1
[9] = tested on: Mus musculus; assay: Neurotoxicity in mouse assessed as inability to maintain equilibrium on rotarod at 30 mg/kg, ip after 4 hrs by rotarod test; format: toxicity, organism-based; design: dose 30 mg/kg, route intraperitoneal; settings: in vivo; in short: as §3
[10] = tested on: Mus musculus; assay: Neurotoxicity in mouse assessed as inability to maintain equilibrium on rotarod at 30 mg/kg, ip after 0.5 hrs by rotarod test; format: toxicity, organism-based; design: dose 30 mg/kg, route intraperitoneal; settings: in vivo; in short: as §3
[11] = tested on: Mus musculus; assay: Neurotoxicity in mouse assessed as inability to maintain equilibrium on rotarod at 300 mg/kg, ip after 0.5 hrs by rotarod test; format: toxicity, organism-based; design: dose 300 mg/kg, route intraperitoneal; settings: in vivo; in short: as §3
[12] = tested on: Mus musculus; assay: Anticonvulsant activity in mouse assessed as protection against maximal electric shock-induced seizures at 100 mg/kg, ip after 0.5 hrs; format: functional, organism-based; design: dose 100 mg/kg; in short: as §1
[13] = tested on: Mus musculus; assay: Anticonvulsant activity in mouse assessed as protection against maximal electric shock-induced seizures at 300 mg/kg, ip after 4 hrs; format: functional, organism-based; design: dose 300 mg/kg; in short: as §1
[14] = tested on: Mus musculus; assay: Anticonvulsant activity against subcutaneous pentylenetetrazole-induced seizures in mouse assessed as increase in tonic threshold at 106 mg/kg, ip by threshold tonic extension test; format: functional, organism-based; design: dose 106 mg/kg
In short: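 Threshold tonic extension test in mice. The compound was given ip, then pentylenetetrazol was infused until the first twitch and the first clonus. PTZ dose was calculated from the infusion speed. Mean of 8 animals ± S.E.M.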

[15] = tested on: Mus musculus; assay: Anticonvulsant activity in mouse assessed as protection against maximal electric shock-induced seizures at 130 mg/kg, ip after 0.5 hrs; format: functional, organism-based; design: dose 130 mg/kg
In short: (§4)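 Time-to-peak-effect assay: MES protection read at 0.25–4 h after dosing. Mice ip (60–130 mg/kg), rats po (15 or 30 mg/kg) or ip (30 mg/kg). Groups of 4–8; result is protected/tested.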

[16] = tested on: N1E-115; assay: Blockade of voltage-gated sodium channel in mouse N1E-115 cells assessed as stimulation at 100 umol at -90 mV holding potential by whole-cell patch clamp electrophysiological assay relative to control; format: cell-based
In short: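 Whole-cell patch clamp with borosilicate glass electrodes on single cultured N1E-115 neuroblastoma cells. Compound at 100 µmol, holding potential -90 mV. Voltage-dependent sodium current expressed as % of control stimulation (no compound). Results from 5–8 cells averaged with SEM; significance by Student's t-test.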

[17] = tested on: N1E-115; assay: Blockade of voltage-gated sodium channel in mouse N1E-115 cells assessed as stimulation at 100 umol at -60 mV holding potential by whole-cell patch clamp electrophysiological assay relative to control; format: cell-based
[18] = tested on: Rattus norvegicus; assay: Anticonvulsant activity in rat assessed as protection against maximal electric shock-induced seizures at 30 mg/kg, po after 0.5 hrs; format: functional, organism-based; design: dose 30 mg/kg
In short: (§5)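 MES test in rats dosed orally at 30 mg/kg as a suspension in 0.5% methylcellulose, read at 0.25–4 h. Four rats per time point; result is protected/tested.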

[19] = organism: Mus musculus; assay: Activation of kainate receptor in mouse cortical neurons assessed as potentiation of kainate-induced effect at 100 umol at -70 mV holding potential by whole-cell patch clamp electrophysiological assay relative to control
In short: (§6)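 Whole-cell patch clamp on primary cultured murine cortical neurons, borosilicate glass electrodes. Responses to GABA, NMDA or kainate were recorded with the compound present, as % of control stimulation. Compound at 100 µmol, holding potential -70 mV. Significance p < 0.05.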

[20] = tested on: Rattus norvegicus; assay: Anticonvulsant activity in fully kindled rat hippocampus assessed as protection against focal seizures at 100 mg/kg, ip after 15 mins; format: functional, organism-based; design: dose 100 mg/kg
In short: (§7)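 Rat hippocampus kindled with 50 Hz AC, […] for 1 s, every 0.5 h for 6 h, every other day for 10 days (60 cycles), reaching Racine stage 5. Compound 100 mg/kg ip; seizures re-induced at 15–135 min. Racine score below 3 counts as protection.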

[21] = tested on: Rattus norvegicus; assay: Anticonvulsant activity in fully kindled rat hippocampus assessed as protection against focal seizures at 100 mg/kg, ip after 45 mins; format: functional, organism-based; design: dose 100 mg/kg; in short: as §7
[22] = organism: Mus musculus; assay: Activation of GABA receptor in mouse cortical neurons assessed as potentiation of GABA-induced effect at 100 umol at -70 mV holding potential by whole-cell patch clamp electrophysiological assay relative to control; in short: as §6
[23] = tested on: Rattus norvegicus; assay: Anticonvulsant activity in rat assessed as protection against maximal electric shock-induced seizures at 30 mg/kg, po after 0.25 hrs; format: functional, organism-based; design: dose 30 mg/kg; in short: as §5
[24] = tested on: Mus musculus; assay: Anticonvulsant activity in mouse assessed as protection against maximal electric shock-induced seizures at 90 mg/kg, ip after 0.25 hrs; format: functional, organism-based; design: dose 90 mg/kg; in short: as §4
[25] = tested on: Mus musculus; assay: Anticonvulsant activity against subcutaneous pentylenetetrazole-induced seizures in mouse at 300 mg/kg, ip after 0.5 hrs; format: functional, organism-based; design: dose 300 mg/kg; in short: as §2
[26] = tested on: Mus musculus; assay: Anticonvulsant activity in mouse assessed as protection against maximal electric shock-induced seizures at 130 mg/kg, ip after 2 hrs; format: functional, organism-based; design: dose 130 mg/kg; in short: as §4
[27] = tested on: Mus musculus; assay: Anticonvulsant activity in mouse assessed as protection against maximal electric shock-induced seizures at 130 mg/kg, ip after 4 hrs; format: functional, organism-based; design: dose 130 mg/kg; in short: as §4
[28] = tested on: Mus musculus; assay: Anticonvulsant activity in mouse assessed as protection against maximal electric shock-induced seizures at 130 mg/kg, ip after 0.25 hrs; format: functional, organism-based; design: dose 130 mg/kg; in short: as §4
[29] = organism: Mus musculus; assay: Activation of NMDA receptor in mouse cortical neurons assessed as potentiation of NMDA/glycine-induced effect at 100 umol at -70 mV holding potential by whole-cell patch clamp electrophysiological assay relative to control; in short: as §6
[30] = Neurotoxicity in ip dosed mouse assessed as inability to maintain equilibrium on rotarod by rotarod test; format: toxicity, organism-based; settings: in vivo
In short: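 Mice dosed ip with a suspension in 0.5% methylcellulose, then placed on a 1 inch knurled plastic rod rotating at 6 rpm. Toxicity = failure to keep equilibrium for at least 1 min in each of three trials.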

[31] = organism: Mus musculus; assay: Protective index, ratio of TD50 for neurotoxicity in mouse to ED50 for inhibition of maximal electroshock-induced seizures in mouse; format: functional
[32] = Neurotoxicity in po dosed rat assessed as neurological deficit […]; format: toxicity, organism-based; settings: in vivo
In short: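 Rats dosed orally with a suspension in 0.5% methylcellulose. Neurological deficit judged by ataxia and loss of placing response and muscle tone.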

[33] = organism: Rattus norvegicus; assay: Protective index, ratio of TD50 for neurotoxicity in rat to ED50 for inhibition of maximal electroshock-induced seizures in rat; format: functional
[34] = tested on: Rattus norvegicus; assay: Anticonvulsant activity in po dosed rat assessed as protection against maximal electric shock-induced seizures; format: functional
[35] = tested on: Mus musculus; assay: Anticonvulsant activity in ip dosed mouse assessed as protection against maximal electric shock-induced seizures; format: functional; settings: Mus musculus, ip; read-out: ED50

For `Cc1cccc(C)c1OCCNC1CCC(O)CC1` (racemic), the Activity [1] was “inactive”, the Activity [2] was “inactive” and the Activity [3] was “inactive”. For the same compound, the Activity [4] was “inactive”, the Activity [5] was “inactive” and the Activity [6] was “inactive”. For the same compound, the Activity [7] was “Non-toxic”, the Activity [8] was “inactive” and the Activity [9] was “Non-toxic”. The Activity [10] was “Non-toxic”, the Activity [11] was “Toxic” and the Activity [12] was “Active”.
With `Cc1cccc(C)c1OCC(=O)NC1CCCCC1O` (racemic; 1) the Activity [13] was “inactive”, the Activity [14] was “Active” and the Activity [1] was “inactive”. For the same compound, the Activity [15] was “Active”, the Activity [16] was 85% and the Activity [17] was 39%. For the same compound, the Activity [2] was “inactive”, the Activity [3] was “inactive” and the Activity [18] was “Active”. For the same compound, the Activity [19] was 98%, the Activity [5] was “inactive” and the Activity [20] was “Active”. The Activity [6] was “inactive”, the Activity [21] was “Active” and the Activity [8] was “inactive”. The Activity [22] was 179%, the Activity [23] was “Active” and the Activity [24] was “Active”. The Activity [25] was “Active”, the Activity [26] was “inactive” and the Activity [27] was “inactive”. For the same compound, the Activity [28] was “Active” and the Activity [29] was 104%.
In the case of `O=C1NC(=O)C(c2ccccc2)(c2ccccc2)N1` [PHENYTOIN], the TD50 [30] is reported as 34.5 mg/kg, the Activity [16] is reported as 78% and the “Ratio TD50/ED50” value [31] is reported as 6.6. The TD50 [32] was greater than 500 mg/kg, the “Ratio TD50/ED50” value [33] was greater than 22 and the ED50 [34] was 32.2 mg/kg. It also gave an ED50 [35] of 6.48 mg/kg.
